System: Fibroblast
Experiment: Multiplex assay against human fibroblast
Type: toxicity, cell-based
Method in brief: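 Phenotypes for tubulin, mitochondrial mass and membrane permeability are expressed as per cents of healthy-nucleus cells. Cells were stained live at seeding with Hoechst33342, BioTracker Green Microtubule Cytoskeleton Dye, MitoTracker Red and Annexin V Alexa Fluor 680, then imaged after compound addition on a CQ1 microscope at 37°C and 5% CO2. Machine-learning gating in CellPathfinder separated Hoechst high-intensity objects from normal cells, divided normal cells by nuclear state (healthy, pyknosed, fragmented) and divided pyknosed cells into mitotic or apoptotic.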

[1] = 12 h, 1 µM, compound concentration 1 uM, replicate 1
[2] = 12 h, 1 µM, compound concentration 1 uM, replicate 2
[3] = 12 h, 10 µM, compound concentration 10 uM, replicate 1
[4] = 12 h, 10 µM, compound concentration 10 uM, replicate 2
[5] = 24 h, 1 µM, compound concentration 1 uM, replicate 1
[6] = 24 h, 1 µM, compound concentration 1 uM, replicate 2
[7] = 24 h, 10 µM, compound concentration 10 uM, replicate 1
[8] = 24 h, 10 µM, compound concentration 10 uM, replicate 2
[9] = 48 h, 1 µM, compound concentration 1 uM, replicate 1
[10] = 48 h, 1 µM, compound concentration 1 uM, replicate 2
[11] = 48 h, 10 µM, compound concentration 10 uM, replicate 1
[12] = 48 h, 10 µM, compound concentration 10 uM, replicate 2

Cl.O=C(O)c1cc(-c2ccc(C3CCNCC3)cc2)c2ccc(-c3ccc(C(F)(F)F)cc3)cc2c1
Population Apoptotic (%) [1]: 65%
Population Fragmented Nuclei (%) [1]: 31%
Population Healthy Nuclei (%) [1]: 31%
Population Hoechst High Intensity Objects (%) [1]: 20%
Population Membrane Permeable-Phenotype (%) [1]: 31%
Population Mitochondria Different-Phenotype (%) [1]: 5%
Population Mitotic Cells (%) [1]: 34%
Population Normal (%) [1]: 79%
Population Pyknosed Nuclei (%) [1]: 37%
Population Tubulin-Different-Phenotype (%) [1]: 21%
Total Cell Count [1]: 77
Population Apoptotic (%) [2]: 50%
Population Fragmented Nuclei (%) [2]: 11%
Population Healthy Nuclei (%) [2]: 83%
Population Hoechst High Intensity Objects (%) [2]: 5%
Population Membrane Permeable-Phenotype (%) [2]: 3%
Population Mitochondria Different-Phenotype (%) [2]: 16%
Population Mitotic Cells (%) [2]: 50%
Population Normal (%) [2]: 94%
Population Pyknosed Nuclei (%) [2]: 5%
Population Tubulin-Different-Phenotype (%) [2]: 36%
Total Cell Count [2]: 60
Population Apoptotic (%) [3]: 62%
Population Fragmented Nuclei (%) [3]: 27%
Population Healthy Nuclei (%) [3]: 40%
Population Hoechst High Intensity Objects (%) [3]: 18%
Population Membrane Permeable-Phenotype (%) [3]: 5%
Population Mitochondria Different-Phenotype (%) [3]: 20%
Population Mitotic Cells (%) [3]: 37%
Population Normal (%) [3]: 81%
Population Pyknosed Nuclei (%) [3]: 32%
Population Tubulin-Different-Phenotype (%) [3]: 57%
Total Cell Count [3]: 122
Population Apoptotic (%) [4]: 60%
Population Fragmented Nuclei (%) [4]: 14%
Population Healthy Nuclei (%) [4]: 64%
Population Hoechst High Intensity Objects (%) [4]: 14%
Population Membrane Permeable-Phenotype (%) [4]: 10%
Population Mitochondria Different-Phenotype (%) [4]: 13%
Population Mitotic Cells (%) [4]: 40%
Population Normal (%) [4]: 85%
Population Pyknosed Nuclei (%) [4]: 21%
Population Tubulin-Different-Phenotype (%) [4]: 23%
Total Cell Count [4]: 38
Population Apoptotic (%) [5]: 62%
Population Fragmented Nuclei (%) [5]: 24%
Population Healthy Nuclei (%) [5]: 47%
Population Hoechst High Intensity Objects (%) [5]: 21%
Population Membrane Permeable-Phenotype (%) [5]: 44%
Population Mitochondria Different-Phenotype (%) [5]: 7%
Population Mitotic Cells (%) [5]: 37%
Population Normal (%) [5]: 78%
Population Pyknosed Nuclei (%) [5]: 28%
Population Tubulin-Different-Phenotype (%) [5]: 44%
Total Cell Count [5]: 73
Population Apoptotic (%) [6]: 20%
Population Fragmented Nuclei (%) [6]: 11%
Population Healthy Nuclei (%) [6]: 79%
Population Hoechst High Intensity Objects (%) [6]: 3%
Population Membrane Permeable-Phenotype (%) [6]: 4%
Population Mitochondria Different-Phenotype (%) [6]: 9%
Population Mitotic Cells (%) [6]: 80%
Population Normal (%) [6]: 96%
Population Pyknosed Nuclei (%) [6]: 9%
Population Tubulin-Different-Phenotype (%) [6]: 30%
Total Cell Count [6]: 62
Population Apoptotic (%) [7]: 53%
Population Fragmented Nuclei (%) [7]: 35%
Population Healthy Nuclei (%) [7]: 36%
Population Hoechst High Intensity Objects (%) [7]: 15%
Population Membrane Permeable-Phenotype (%) [7]: 12%
Population Mitochondria Different-Phenotype (%) [7]: 27%
Population Mitotic Cells (%) [7]: 46%
Population Normal (%) [7]: 84%
Population Pyknosed Nuclei (%) [7]: 28%
Population Tubulin-Different-Phenotype (%) [7]: 62%
Total Cell Count [7]: 131
Population Apoptotic (%) [8]: 61%
Population Fragmented Nuclei (%) [8]: 17%
Population Healthy Nuclei (%) [8]: 61%
Population Hoechst High Intensity Objects (%) [8]: 8%
Population Membrane Permeable-Phenotype (%) [8]: 7%
Population Mitochondria Different-Phenotype (%) [8]: 5%
Population Mitotic Cells (%) [8]: 38%
Population Normal (%) [8]: 91%
Population Pyknosed Nuclei (%) [8]: 20%
Population Tubulin-Different-Phenotype (%) [8]: 16%
Total Cell Count [8]: 56
Population Apoptotic (%) [9]: 50%
Population Fragmented Nuclei (%) [9]: 30%
Population Healthy Nuclei (%) [9]: 40%
Population Hoechst High Intensity Objects (%) [9]: 20%
Population Membrane Permeable-Phenotype (%) [9]: 48%
Population Mitochondria Different-Phenotype (%) [9]: 0%
Population Mitotic Cells (%) [9]: 50%
Population Normal (%) [9]: 79%
Population Pyknosed Nuclei (%) [9]: 29%
Population Tubulin-Different-Phenotype (%) [9]: 40%
Total Cell Count [9]: 78
Population Apoptotic (%) [10]: 100%
Population Fragmented Nuclei (%) [10]: 16%
Population Healthy Nuclei (%) [10]: 82%
Population Hoechst High Intensity Objects (%) [10]: 8%
Population Membrane Permeable-Phenotype (%) [10]: 6%
Population Mitochondria Different-Phenotype (%) [10]: 2%
Population Mitotic Cells (%) [10]: 0%
Population Normal (%) [10]: 91%
Population Pyknosed Nuclei (%) [10]: 1%
Population Tubulin-Different-Phenotype (%) [10]: 26%
Total Cell Count [10]: 104
Population Apoptotic (%) [11]: 76%
Population Fragmented Nuclei (%) [11]: 42%
Population Healthy Nuclei (%) [11]: 46%
Population Hoechst High Intensity Objects (%) [11]: 21%
Population Membrane Permeable-Phenotype (%) [11]: 11%
Population Mitochondria Different-Phenotype (%) [11]: 9%
Population Mitotic Cells (%) [11]: 23%
Population Normal (%) [11]: 78%
Population Pyknosed Nuclei (%) [11]: 11%
Population Tubulin-Different-Phenotype (%) [11]: 37%
Total Cell Count [11]: 146
Population Apoptotic (%) [12]: 100%
Population Fragmented Nuclei (%) [12]: 57%
Population Healthy Nuclei (%) [12]: 38%
Population Hoechst High Intensity Objects (%) [12]: 9%
Population Membrane Permeable-Phenotype (%) [12]: 4%
Population Mitochondria Different-Phenotype (%) [12]: 12%
Population Mitotic Cells (%) [12]: 0%
Population Normal (%) [12]: 90%
Population Pyknosed Nuclei (%) [12]: 3%
Population Tubulin-Different-Phenotype (%) [12]: 58%
Total Cell Count [12]: 139

Reference: ChEMBL document CHEMBL4689842, “EUbOPEN Chemogenomics Library wave 1” (2021)
